Residues, ends and D or L forms follow the SMILES beside them.
How the values were obtained:
[1] = Antioxidant activity assessed as PYR quenching after 180 mins by HPLC analysis; type: functional; parameters: concentration or dose not given beside the values
In short: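 Pyridoxal used as the target aldehyde under the same incubation (180 min). Consumption determined by HPLC with fluorimetric detection. Expressed as % aldehyde consumed versus a blank incubated without compound.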

[2] = Stability in human serum assessed as compound remaining at 50 uM after 30 mins by LC-MS analysis; type: ADME, cell-free; conditions: read-out: Stability
[3] = Selectivity ratio of antioxidant activity assessed as HNE quenching to antioxidant activity assessed as PYR quenching
In short: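 Ratio of % HNE quenched to % pyridoxal quenched. Both measured after 180 min incubation, with % consumption taken against blanks without compound.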

[4] = Antioxidant activity assessed as HNE quenching at 1 mM after 180 mins by HPLC analysis; type: functional
In short: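 HNE consumption measured with dipeptide at 1 mM in 10 mmol PBS pH 7.4, 180 min at 37 °C. Remaining HNE measured by reversed-phase HPLC with PDA detection at 224 nm. Column at 37 °C. Isocratic H2O/CH3CN/HCOOH 40/60/0.1. Result given as % aldehyde consumed relative to a blank without compound.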

SMILES: NCCCC[C@H](N)C(=O)N[C@H](Cc1cnc[nH]1)C(N)=O
- Activity [1]: 0.75%
- remaining at 0.5 h, 50 µM [2]: 68%
- Selectivity ratio [3]: 5.55
- Activity [4]: 4.16%

SMILES: N=C(N)NCCC[C@H](N)C(=O)N[C@H](Cc1cnc[nH]1)C(N)=O
- Activity [1]: 0.43%
- Selectivity ratio [3]: 27.9
- Activity [4]: 12%

SMILES: COC(=O)[C@@H](Cc1cnc[nH]1)NC(=O)[C@@H](N)C(C)C
- Activity [1]: 3.62%
- Selectivity ratio [3]: 4.67
- Activity [4]: 16.9%

SMILES: NC(=O)[C@@H](Cc1cnc[nH]1)NC(=O)[C@@H](N)Cc1cnc[nH]1
- Activity [1]: 7.28%
- Selectivity ratio [3]: 1.26
- Activity [4]: 9.16%

SMILES: COC(=O)[C@H](Cc1cnc[nH]1)NC(=O)[C@@H](N)Cc1ccc(O)cc1
- Activity [1]: 4.02%
- Selectivity ratio [3]: 3.12
- Activity [4]: 12.5%

SMILES: COC(=O)[C@@H](Cc1cnc[nH]1)NC(=O)[C@@H](N)Cc1ccc(O)cc1
- Activity [1]: 1.29%
- remaining at 0.5 h, 50 µM [2]: 40.5%
- Selectivity ratio [3]: 21.3
- Activity [4]: 27.4%

SMILES: NC(=O)[C@H](Cc1cnc[nH]1)NC(=O)[C@@H](N)Cc1cnc[nH]1
- Activity [1]: 7.86%
- Selectivity ratio [3]: 1.35
- Activity [4]: 9.81%

SMILES: COC(=O)[C@@H](Cc1cnc[nH]1)NC(=O)[C@@H](N)CO
- Activity [1]: 2.08%
- Selectivity ratio [3]: 2.84
- Activity [4]: 5.91%

SMILES: CC[C@H](C)[C@H](N)C(=O)N[C@@H](Cc1cnc[nH]1)C(N)=O
- Activity [1]: 2.02%
- Selectivity ratio [3]: 3.51
- Activity [4]: 7.09%

SMILES: COC(=O)[C@H](Cc1cnc[nH]1)NC(=O)[C@@H](N)CS
- Activity [1]: 25.3%
- Selectivity ratio [3]: 3.96
- Activity [4]: 100%

SMILES: NC(=O)[C@H](Cc1cnc[nH]1)NC(=O)[C@@H](N)Cc1c[nH]c2ccccc12
- Activity [1]: 1.86%
- Selectivity ratio [3]: 6.01
- Activity [4]: 8.62%

SMILES: NC(=O)CC[C@H](N)C(=O)N[C@H](Cc1cnc[nH]1)C(N)=O
- Activity [1]: 1.57%
- remaining at 0.5 h, 50 µM [2]: 81.3%
- Selectivity ratio [3]: 9.4
- Activity [4]: 14.8%

SMILES: NC(=O)[C@H](Cc1cnc[nH]1)NC(=O)[C@@H](N)Cc1ccccc1
- Activity [1]: 1.22%
- Selectivity ratio [3]: 8.02
- Activity [4]: 9.79%

SMILES: NC(=O)CC[C@H](N)C(=O)N[C@@H](Cc1cnc[nH]1)C(N)=O
- Activity [1]: 2.65%
- Selectivity ratio [3]: 3.54
- Activity [4]: 9.37%

SMILES: NC(=O)[C@@H](Cc1cnc[nH]1)NC(=O)[C@@H](N)CC(=O)O
- Activity [1]: 1.16%
- Selectivity ratio [3]: 4.02
- Activity [4]: 5.98%

SMILES: COC(=O)[C@@H](Cc1cnc[nH]1)NC(=O)[C@@H](N)CS
- Activity [1]: 40.8%
- Selectivity ratio [3]: 2.45
- Activity [4]: 100%

SMILES: COC(=O)[C@H](Cc1cnc[nH]1)NC(=O)[C@@H](N)C(C)C
- Activity [1]: 0.87%
- Selectivity ratio [3]: 5.71
- Activity [4]: 4.97%

SMILES: C[C@@H](O)[C@H](N)C(=O)N[C@H](Cc1cnc[nH]1)C(N)=O
- Activity [1]: 6.62%
- Selectivity ratio [3]: 1.83
- Activity [4]: 12.1%

SMILES: COC(=O)[C@H](Cc1cnc[nH]1)NC(=O)[C@@H](N)CO
- Activity [1]: 0.1%
- Selectivity ratio [3]: 51.8
- Activity [4]: 5.18%

SMILES: NC(=O)[C@@H](Cc1cnc[nH]1)NC(=O)[C@@H](N)Cc1ccccc1
- Activity [1]: 0.7%
- Selectivity ratio [3]: 9.57
- Activity [4]: 6.7%

SMILES: COC(=O)[C@@H](Cc1cnc[nH]1)NC(=O)[C@@H](N)CCSC
- Activity [1]: 3.11%
- Selectivity ratio [3]: 0.58
- Activity [4]: 1.81%

SMILES: COC(=O)[C@H](Cc1cnc[nH]1)NC(=O)[C@@H](N)CCC(=O)O
- Activity [1]: 0.76%
- Selectivity ratio [3]: 16.1
- Activity [4]: 12.2%

SMILES: COC(=O)[C@@H](Cc1cnc[nH]1)NC(=O)[C@@H](N)Cc1c[nH]c2ccccc12
- Activity [1]: 5.81%
- Selectivity ratio [3]: 3.24
- Activity [4]: 18.8%

SMILES: C[C@@H](O)[C@H](N)C(=O)N[C@@H](Cc1cnc[nH]1)C(N)=O
- Activity [1]: 1.42%
- Selectivity ratio [3]: 2.75
- Activity [4]: 3.9%

SMILES: COC(=O)[C@@H](Cc1cnc[nH]1)NC(=O)[C@@H](N)CCC(=O)O
- Activity [1]: 0.73%
- Selectivity ratio [3]: 18
- Activity [4]: 13.1%

SMILES: COC(=O)[C@@H](Cc1cnc[nH]1)NC(=O)[C@@H](N)CCCCN
- Activity [1]: 0.35%
- remaining at 0.5 h, 50 µM [2]: 90.5%
- Selectivity ratio [3]: 29.1
- Activity [4]: 10.2%

SMILES: NCCCC[C@H](N)C(=O)N[C@@H](Cc1cnc[nH]1)C(N)=O
- Activity [1]: 0.41%
- remaining at 0.5 h, 50 µM [2]: 67.7%
- Selectivity ratio [3]: 38.3
- Activity [4]: 15.7%

SMILES: NCCC(=O)N[C@@H](Cc1c[nH]cn1)C(=O)O
- Activity [1]: 5.57%
- Selectivity ratio [3]: 8.65
- Activity [4]: 48.2%

SMILES: NC(=O)[C@@H](Cc1cnc[nH]1)NC(=O)[C@@H](N)CS
- Activity [1]: 37.2%
- Selectivity ratio [3]: 2.69
- Activity [4]: 100%

SMILES: COC(=O)[C@@H](Cc1cnc[nH]1)NC(=O)[C@@H](N)Cc1cnc[nH]1
- Activity [1]: 7.7%
- Selectivity ratio [3]: 1.15
- Activity [4]: 8.86%

SMILES: COC(=O)[C@H](Cc1cnc[nH]1)NC(=O)[C@@H](N)Cc1cnc[nH]1
- Activity [1]: 1.82%
- Selectivity ratio [3]: 3.3
- Activity [4]: 6%

SMILES: CC[C@H](C)[C@H](N)C(=O)N[C@H](Cc1cnc[nH]1)C(N)=O
- Activity [1]: 0.59%
- Selectivity ratio [3]: 8.69
- Activity [4]: 5.13%

SMILES: COC(=O)[C@H](Cc1cnc[nH]1)NC(=O)[C@@H](N)CCCCN
- Activity [1]: 1.87%
- remaining at 0.5 h, 50 µM [2]: 87.5%
- Selectivity ratio [3]: 16.7
- Activity [4]: 31.3%

SMILES: NC(=O)[C@H](Cc1cnc[nH]1)NC(=O)[C@@H](N)CC(=O)O
- Activity [1]: 1.49%
- Selectivity ratio [3]: 5.16
- Activity [4]: 5.99%

SMILES: NC(=O)[C@H](Cc1cnc[nH]1)NC(=O)[C@@H](N)CS
- Activity [1]: 27.7%
- Selectivity ratio [3]: 3.61
- Activity [4]: 100%

SMILES: NC(=O)[C@@H](Cc1cnc[nH]1)NC(=O)[C@@H](N)Cc1c[nH]c2ccccc12
- Activity [1]: 0.13%
- Selectivity ratio [3]: 86.2
- Activity [4]: 11.2%

SMILES: COC(=O)[C@H](Cc1cnc[nH]1)NC(=O)[C@@H](N)CCSC
- Activity [1]: 2.61%
- Selectivity ratio [3]: 0.07
- Activity [4]: 0.17%

SMILES: COC(=O)[C@H](Cc1cnc[nH]1)NC(=O)[C@@H](N)CC(N)=O
- Activity [1]: 1%
- Selectivity ratio [3]: 9.59
- Activity [4]: 9.59%

SMILES: COC(=O)[C@H](Cc1c[nH]cn1)NC(=O)[C@@H](N)Cc1c[nH]c2ccccc12
- Activity [1]: 4.2%
- Selectivity ratio [3]: 2.79
- Activity [4]: 11.7%

SMILES: COC(=O)[C@@H](Cc1cnc[nH]1)NC(=O)[C@@H](N)CC(N)=O
- Activity [1]: 1.14%
- Selectivity ratio [3]: 8.33
- Activity [4]: 9.5%

SMILES: NCC(=O)N[C@@H](Cc1cnc[nH]1)C(=O)O (H-Gly-His-OH)
- Activity [1]: 3.77%
- Selectivity ratio [3]: 2.42
- Activity [4]: 9.11%

SMILES: N=C(N)NCCC[C@H](N)C(=O)N[C@@H](Cc1cnc[nH]1)C(N)=O
- Activity [1]: 0.26%
- Selectivity ratio [3]: 30
- Activity [4]: 7.79%

Reference: ChEMBL document CHEMBL2407007, “Exploring the space of histidine containing dipeptides in search of novel efficient RCS sequestering agents” (Eur J Med Chem, 2013)
